Data set [1] concerns L1210. Briefly: Cytotoxicity against mouse L1210 cells after 48 hrs by MTT assay. The data set is classed as functional, cell-based. The settings on record: L1210, 48 h. In outline: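 Murine L1210 cells in RPMI 1640 with 10% FCS, glutamine, antibiotics and HEPES pH 7.4, exposed 48 h to graded concentrations. MTT added for 4 h at 37 °C, formazan dissolved in DMSO, OD 540 nm. IC50 (50% OD reduction vs untreated controls) by linear regression on linear zone of dose–response; triplicate.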
In general terms: Tetrazolium dyes change colour on reduction, which living cells bring about.

For the next data set, the system named is HT-29. Briefly: Cytotoxicity against human HT29 cells after 96 hrs by MTA assay. In kind it is functional. In outline: (§1)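 Adherent DU145, HT29, A549, KB 3-1 and KB-A1 cells grown in RPMI 1640 with 10% FCS, 2 mM glutamine, antibiotics and HEPES pH 7.4. Seeded, grown 2 days, then exposed to compound 96 h (about 4 doubling times). MTT added for 4 h at 37 °C, formazan dissolved in DMSO, read at 540 nm. IC50 from linear regression on linear part of dose–response; triplicate.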

In a further data set the test system is DU-145. Briefly: Cytotoxicity against human DU145 cells after 96 hrs by MTA assay. In kind it is functional. Put shortly:
as §1

The test system of data set [2] is L1210. Briefly: Cell cycle arrest in mouse L1210 cells assessed as accumulation at G1 phase at 50 nM after 21 hrs by flow cytometry using propidium iodide staining. In kind it is functional. Put shortly: (§2)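 L1210 cells exposed to compound for 21 h (two doubling times), fixed in 70% ethanol, washed, stained 30 min at 20 °C in D-PBS with RNAse and propidium iodide; 10⁴ cells per sample analysed by flow cytometry for G1, S, G2+M and 8N (tetraploid) fractions.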
(Flow cytometry measures light scatter and fluorescence of single cells or particles in a stream.)

For data set [3], the system named is L1210. Briefly: Cell cycle arrest in mouse L1210 cells assessed as accumulation at S phase at 50 nM after 21 hrs by flow cytometry using propidium iodide staining. The data set is classed as functional. In outline: as §2
In data set [4] the test system is L1210. Briefly: Cell cycle arrest in mouse L1210 cells assessed as accumulation at G2/M phase at 50 nM after 21 hrs by flow cytometry using propidium iodide staining. The data set is classed as functional. In outline: as §2
In data set [5] the test system is L1210. Briefly: Cell cycle arrest in mouse L1210 cells assessed as accumulation of tetraploid cells at 50 nM after 21 hrs by flow cytometry using propidium iodide staining. In kind it is functional. In outline: as §2
Data set [6] is described as follows: Inhibition of tubulin polymerization.
Data set [7] relates to L1210. Briefly: Cell cycle arrest in mouse L1210 cells assessed as accumulation at G2/M phase at 25 nM after 21 hrs by flow cytometry using propidium iodide staining. In kind it is functional. In outline: as §2
Data set [8] is described as follows: Cytotoxicity against adriamycin-resistant human KB-A1 cells after 96 hrs by MTA assay. The data set is classed as functional. In outline: as §1
The nature of data set [9]: Cytotoxicity against human KB-3-1 cells after 96 hrs by MTA assay. The data set is classed as functional. Put shortly: as §1
The next data set relates to A549. Briefly: Cytotoxicity against human A549 cells after 96 hrs by MTA assay. In kind it is functional. Put shortly: as §1
Data set [10] has as its system L1210. Briefly: Cell cycle arrest in mouse L1210 cells assessed as accumulation at G1 phase at 25 nM after 21 hrs by flow cytometry using propidium iodide staining. The data set is classed as functional. In outline: as §2
Data set [11] deals with L1210. Briefly: Cell cycle arrest in mouse L1210 cells assessed as accumulation at S phase at 25 nM after 21 hrs by flow cytometry using propidium iodide staining. The data set is classed as functional. Put shortly:
as §2

The test system of data set [12] is L1210. Briefly: Cell cycle arrest in mouse L1210 cells assessed as accumulation of tetraploid cells at 25 nM after 21 hrs by flow cytometry using propidium iodide staining. In kind it is functional. In outline: as §2
Data set [13] relates to P388. Briefly: Antitumor activity against mouse P388 cells xenografted in B6D2F1 mouse at 100 mg/kg, iv relative to control. In kind it is functional. In outline:
(§3)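 P388 leukaemia cells inoculated ip at 10⁶ cells/mouse into B6D2F1 mice on day 0; compound given once ip or iv on day 1. Result expressed as % T/C = median survival time of treated over untreated controls ×100.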

Data set [14] deals with P388. Briefly: Antitumor activity against mouse P388 cells xenografted in B6D2F1 mouse at 50 to 100 mg/kg, ip relative to control. The data set is classed as functional. The settings on record: dose mg/kg 50-100; route intraperitoneal. In outline:
as §3

The nature of data set [15]: Metabolic stability in mouse liver microsomes assessed as bioavailability. The data set is classed as ADME, Microsome. The conditions noted are these: read-out: Metabolic Bioavailability. On the technique in general: Liver microsomes are a subcellular fraction often used to study metabolism.
Data set [16] is described as follows: Metabolic stability in human liver microsomes assessed as bioavailability. The conditions noted are these: read-out: Metabolic Bioavailability. In kind it is ADME, Microsome.
In data set [17] the test system is P388. Briefly: Antitumor activity against mouse P388 cells xenografted in B6D2F1 mouse assessed as survivality at 100 mg/kg, iv. The data set is classed as functional. In outline: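 P388 murine leukemia cells inoculated intraperitoneally (10⁶ cells/mouse) into B6D2F1 mice on day 0. Single intravenous dose given on day 1. Readout is percent T/C: median survival time of treated mice divided by median survival time of controls, ×100.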

The subject of data set [18] is P388. Briefly: Antitumor activity against mouse P388 cells xenografted in B6D2F1 mouse assessed as survivality at 50 to 100 mg/kg, ip. In kind it is functional. The conditions noted are these: dose mg/kg 50-100, route intraperitoneal.
Data set [19] concerns L1210. Briefly: Cell cycle arrest in mouse L1210 cells assessed as accumulation at G1 phase at 200 nM after 21 hrs by flow cytometry using propidium iodide staining. The data set is classed as functional. In outline: as §2
For data set [20], the system named is L1210. Briefly: Cell cycle arrest in mouse L1210 cells assessed as accumulation at S phase at 200 nM after 21 hrs by flow cytometry using propidium iodide staining. In kind it is functional. In outline:
as §2

Data set [21] relates to L1210. Briefly: Cell cycle arrest in mouse L1210 cells assessed as accumulation at G2/M phase at 200 nM after 21 hrs by flow cytometry using propidium iodide staining. The data set is classed as functional. Put shortly: as §2
For data set [22], the system named is L1210. Briefly: Cell cycle arrest in mouse L1210 cells assessed as accumulation of tetraploid cells at 200 nM after 21 hrs by flow cytometry using propidium iodide staining. In kind it is functional. In outline: as §2
Data set [23] has as its system L1210. Briefly: Cell cycle arrest in mouse L1210 cells assessed as accumulation at G1 phase at 100 nM after 21 hrs by flow cytometry using propidium iodide staining. The data set is classed as functional. In outline: as §2
In data set [24] the test system is L1210. Briefly: Cell cycle arrest in mouse L1210 cells assessed as accumulation at S phase at 100 nM after 21 hrs by flow cytometry using propidium iodide staining. In kind it is functional. In outline:
as §2

Data set [25] concerns L1210. Briefly: Cell cycle arrest in mouse L1210 cells assessed as accumulation at G2/M phase at 100 nM after 21 hrs by flow cytometry using propidium iodide staining. The data set is classed as functional. Put shortly: as §2
The subject of data set [26] is L1210. Briefly: Cell cycle arrest in mouse L1210 cells assessed as accumulation of tetraploid cells at 100 nM after 21 hrs by flow cytometry using propidium iodide staining. The data set is classed as functional. In outline: as §2

SMILES strings stand for the structures.

This note sets out measurements from ChEMBL document CHEMBL1143394, “Benzopyridooxathiazepine derivatives as novel potent antimitotic agents” (Bioorg Med Chem, 2009).

As usually defined, the IC50 is the concentration that gives 50% inhibition. Read a high IC50 as a need for much substance. The term T/C denotes the result in the treated group divided by that in the control group, in per cent. The term bioavailability denotes dose-corrected exposure relative to a reference, in per cent.

`O=S1(=O)Oc2ccccc2N=C2C1=CC=CN2CCc1ccc(O)cc1`: the IC50 with L1210 [1] was determined as 0.6 µM.
In turn, `O=S1(=O)Oc2ccccc2N=C2C1=CC=CN2CCc1ccc(OCc2ccccc2)cc1` registered an IC50 in the data set with L1210 [1] of more than 100 µM.
`COc1ccc(CCCN2C=CC=C3C2=Nc2ccccc2OS3(=O)=O)cc1` returned an IC50 in the data set on L1210 [1] of 8.6 µM.
On the same count and under the same terms, in the case of `COc1ccc(CCN2c3ccccc3OS(=O)(=O)c3cccnc32)cc1` it was 26.5 µM; in that of `COc1ccc(CN2c3ccccc3OS(=O)(=O)c3cccnc32)cc1`, 0.77 µM; in that of `COc1ccc(CN2C=CC=C3C2=Nc2ccccc2OS3(=O)=O)cc1`, 3.2 µM.
Turning to `COc1ccc(CCN2C=CC=C3C2=Nc2cc(Cl)ccc2OS3(=O)=O)cc1`, the Activity with HT-29 was 27.1 nM; in the data set on DU-145, 42.3 nM; in the data set with L1210 [2], 3%; in the data set on L1210 [3], 3%; in the data set on L1210 [4], 29%; in the data set with L1210 [5], 65%. The same compound displayed an IC50 in the data set with L1210 [1] of 0.027 µM.
`COc1ccc(CCCN2c3ccccc3OS(=O)(=O)c3cccnc32)cc1` registered an IC50 in the data set on L1210 [1] of 15.4 µM. In other words, the double-digit micromolar range.
Same read-out and setting: in the case of `COc1ccc(CCN2c3cc(OC)ccc3OS(=O)(=O)c3cccnc32)cc1` it was 11.2 µM.
For the compound `COc1cc([C@@H]2c3cc4c(cc3C[C@H]3COC(=O)[C@@H]32)OCO4)cc(OC)c1OC`, the INH in data set [6] was determined as 2.4 µM.
On to `COc1ccccc1CCN1C=CC=C2C1=Nc1ccccc1OS2(=O)=O`, for which the IC50 with L1210 [1] came to 14.8 µM.
With `COc1ccc(CCN2C=CC=C3C2=Nc2ccccc2OS3(=O)=O)cc1`, the Activity is on record as 25% with L1210 [7]; 13.2 nM in data set [8]; 16 nM in data set [9]; 10 nM with HT-29; 11.5 nM with A549; 17 nM with DU-145. In addition, the Activity in the data set with L1210 [10] turned out to be 4%; in the data set with L1210 [11], 3%; in the data set with L1210 [12], 60%; in the data set with P388 [17] it was 41%; in the data set on P388 [18] it was 61%. The same compound gave an IC50 in the data set on L1210 [1] of 0.0095 µM. For the same compound, the INH in [6] was 2.2 µM. Besides, the T/C with P388 [13] is reported as 141%; in the data set with P388 [14], 161%. The bioavailability in [15] and in data set [16] was less than 12% throughout.
Consider `COc1ccc(CCN2C=CC=C3C2=Nc2cc(OC)ccc2OS3(=O)=O)cc1`, for which the Activity came to 99.1 nM in the data set on A549; 116 nM in the data set with DU-145; 8% in the data set with L1210 [19]; 11% with L1210 [20]; 22% with L1210 [21]; 59% with L1210 [22]. Further, the IC50 in the data set with L1210 [1] was 0.043 µM.
In the data set on L1210 [1], `O=S1(=O)Oc2ccccc2N=C2C1=CC=CN2CCc1ccc(-c2ccccc2)cc1` showed a half-maximal inhibitory concentration (IC50) of 5 µM.
Consider `COc1cccc(CCN2C=CC=C3C2=Nc2ccccc2OS3(=O)=O)c1`, for which the IC50 in the data set on L1210 [1] stood at 0.8 µM.
The same measure, in the same setting: to `O=S1(=O)Oc2ccccc2N=C2C1=CC=CN2CCc1cccc2ccccc12` belongs 9.6 µM; to `O=S1(=O)Oc2ccccc2N(CCc2cccc3ccccc23)c2ncccc21`, more than 100 µM.
`COc1ccc(CCN2C=CC=C3C2=Nc2cc(C)ccc2OS3(=O)=O)cc1`: the Activity was 50.2 nM with HT-29; 4% in the data set with L1210 [23]; 3% in the data set with L1210 [24]; 17% with L1210 [25]; 75% in the data set with L1210 [26]. This compound also yielded an IC50 in the data set on L1210 [1] of 0.037 µM.
For `COc1cc(CCN2c3ccccc3OS(=O)(=O)c3cccnc32)cc(OC)c1OC`, the midpoint of inhibition with L1210 [1], the IC50, lay at 36.8 µM.
`COc1ccc(CCN2c3cc(C)ccc3OS(=O)(=O)c3cccnc32)cc1`: the IC50 with L1210 [1] was determined as 22.5 µM.
`COc1ccccc1CCN1c2ccccc2OS(=O)(=O)c2cccnc21` had an IC50 in the data set on L1210 [1] of more than 10 µM.
The compound `COc1cc(CCN2C=CC=C3C2=Nc2ccccc2OS3(=O)=O)cc(OC)c1OC` registered an IC50 in the data set with L1210 [1] of 27.7 µM.
On the same count and under the same terms, in the case of `COc1ccc(CCN2C=CC=C3C2=Nc2ccccc2NS3(=O)=O)cc1` it was 0.3 µM.
